Calls of active or inactive are those of the source. The rule behind the calls is not given here.
Key:
[1] = Inhibition of Ustilago maydis GSK-3beta using Ser/Thr 6 peptide as substrate preincubated for 60 mins followed by ATP and substrate addition and measured after 45 mins by Z'lyte assay; design: species or system Mycosarcoma maydis
[2] = molecular target: T1, Glycogen synthase kinase-3 beta (Homo sapiens, UniProt P49841); test: Inhibition of recombinant human GSK-3beta using phosphorylated polypeptide as substrate incubated for 30 mins in presence of ATP by kinase-glo luminescence assay
How it was run: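 Buffer is 50 mM HEPES pH 7.5, 1 mM EDTA, 1 mM EGTA, 15 mM magnesium acetate. Runs 30 min at 30 °C; luminescence read 10 min after reagent. Inhibition is relative to no-inhibitor maximal activity.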
Target sequence in this assay (P49841 whole entry): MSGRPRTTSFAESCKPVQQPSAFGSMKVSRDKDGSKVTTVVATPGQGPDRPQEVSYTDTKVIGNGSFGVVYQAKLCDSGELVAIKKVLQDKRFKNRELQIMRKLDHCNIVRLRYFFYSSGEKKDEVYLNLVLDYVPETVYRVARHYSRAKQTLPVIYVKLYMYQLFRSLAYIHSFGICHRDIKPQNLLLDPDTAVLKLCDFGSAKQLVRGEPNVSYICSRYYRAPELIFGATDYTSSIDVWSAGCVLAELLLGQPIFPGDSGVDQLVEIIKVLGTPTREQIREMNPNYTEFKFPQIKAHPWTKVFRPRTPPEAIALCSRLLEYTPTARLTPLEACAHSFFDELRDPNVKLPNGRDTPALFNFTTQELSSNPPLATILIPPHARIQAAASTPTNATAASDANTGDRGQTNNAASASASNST

[3] = molecular target: T1, Glycogen synthase kinase-3 beta; test: Inhibition of recombinant human GSK-3beta at 50 uM using phosphorylated polypeptide as substrate incubated for 30 mins in presence of ATP by kinase-glo luminescence assay relative to control
How it was run: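 Kinase-Glo luminescence: 20 ng enzyme with test compound (DMSO ≤1% final), 25 μM substrate, 1 μM ATP. Buffer is 50 mM HEPES pH 7.5, 1 mM EDTA, 1 mM EGTA, 15 mM magnesium acetate. Runs 30 min at 30 °C; luminescence read 10 min after reagent. Inhibition is relative to no-inhibitor maximal activity.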
Target sequence in this assay (P49841 whole entry, looked up): as the sequence (P49841 whole entry) above

[4] = system: SH-SY5Y; test: Neuroprotective activity against OA-induced neuronal injury in human SH-SY5Y cells assessed as reduction in cell death at 0.1 to 10 uM pre-incubated for 1 hrs followed by OA addition measured after 24 hrs by MTT assay; assay type: functional, cell-based; settings: dose 0.1-10 µM
How it was run: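 SH-SY5Y cells (DMEM, 10% FBS, 1% pen/strep, 37 °C, 5% CO2) seeded at 60,000/well and grown 48 h. Compound (0.1, 0.5, 1, 5, 10 μM) added 1 h before okadaic acid at 30 nM, then 24 h. Viability by MTT (0.5 mg/mL, ≥4 h), formazan in DMSO, A595, as % control. Mean ± SEM, three independent experiments.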

[5] = molecular target: Cyclin-dependent kinase 2 (Homo sapiens) (UniProt P24941); test: Inhibition of CDK2 (unknown origin) assessed as enzyme remaining activity at 5 uM relative to control
[6] = molecular target: Cyclin-dependent kinase 5 (Homo sapiens) (UniProt Q00535); test: Inhibition of CDK5 (unknown origin) assessed as enzyme remaining activity at 5 uM relative to control
[7] = molecular target: Cyclin-dependent kinase 9 (Homo sapiens) (UniProt P50750); test: Inhibition of CDK9 (unknown origin) assessed as enzyme remaining activity at 5 uM relative to control
[8] = molecular target: Mitogen-activated protein kinase 3 (Homo sapiens) (UniProt P27361); test: Inhibition of ERK1 (unknown origin) assessed as enzyme remaining activity at 5 uM relative to control
[9] = molecular target: Mitogen-activated protein kinase 1 (Homo sapiens) (UniProt P28482); test: Inhibition of ERK2 (unknown origin) assessed as enzyme remaining activity at 5 uM relative to control
[10] = species: Homo sapiens; test: Inhibition of PKA (unknown origin) assessed as enzyme remaining activity at 5 uM relative to control
[11] = molecular target: RAC-alpha serine/threonine-protein kinase (Homo sapiens) (UniProt P31749); test: Inhibition of PKBalpha (unknown origin) assessed as enzyme remaining activity at 5 uM relative to control
[12] = molecular target: Protein kinase C alpha type (Homo sapiens) (UniProt P17252); test: Inhibition of PKCalpha (unknown origin) assessed as enzyme remaining activity at 5 uM relative to control
[13] = molecular target: Protein kinase C gamma type (Homo sapiens) (UniProt P05129); test: Inhibition of PKCgamma (unknown origin) assessed as enzyme remaining activity at 5 uM relative to control
[14] = molecular target: Glycogen synthase kinase-3 alpha (Homo sapiens) (UniProt P49840); test: Inhibition of GSK3alpha (unknown origin) assessed as enzyme remaining activity at 5 uM relative to control
Glycogen synthase kinase-3 alpha (Homo sapiens), sequence (P49840 2-483 limits assumed): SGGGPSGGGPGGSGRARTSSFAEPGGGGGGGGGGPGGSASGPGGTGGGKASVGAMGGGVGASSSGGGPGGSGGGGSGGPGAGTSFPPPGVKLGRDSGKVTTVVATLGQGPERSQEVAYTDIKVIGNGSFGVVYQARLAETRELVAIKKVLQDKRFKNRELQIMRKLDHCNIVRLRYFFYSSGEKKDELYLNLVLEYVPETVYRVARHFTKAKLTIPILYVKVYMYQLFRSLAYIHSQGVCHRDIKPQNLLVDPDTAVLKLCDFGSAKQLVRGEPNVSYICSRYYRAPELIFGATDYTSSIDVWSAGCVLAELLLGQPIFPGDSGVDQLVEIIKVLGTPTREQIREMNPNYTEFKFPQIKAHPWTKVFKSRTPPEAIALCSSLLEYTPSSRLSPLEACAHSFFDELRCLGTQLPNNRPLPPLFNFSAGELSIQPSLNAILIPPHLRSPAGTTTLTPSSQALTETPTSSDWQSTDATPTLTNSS

Cyclin-dependent kinase 9 (Homo sapiens), sequence (P50750 whole entry): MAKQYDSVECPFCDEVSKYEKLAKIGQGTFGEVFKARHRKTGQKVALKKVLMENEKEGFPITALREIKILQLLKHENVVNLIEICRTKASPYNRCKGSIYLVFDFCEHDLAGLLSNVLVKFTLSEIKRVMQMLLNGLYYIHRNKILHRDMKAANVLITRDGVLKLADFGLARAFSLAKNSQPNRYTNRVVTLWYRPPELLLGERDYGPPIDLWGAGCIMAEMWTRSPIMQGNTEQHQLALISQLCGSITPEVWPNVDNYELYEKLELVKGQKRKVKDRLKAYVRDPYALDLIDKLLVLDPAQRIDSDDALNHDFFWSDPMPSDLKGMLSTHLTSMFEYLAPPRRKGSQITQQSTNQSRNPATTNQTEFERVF
Mitogen-activated protein kinase 3 (Homo sapiens), sequence (P27361 whole entry): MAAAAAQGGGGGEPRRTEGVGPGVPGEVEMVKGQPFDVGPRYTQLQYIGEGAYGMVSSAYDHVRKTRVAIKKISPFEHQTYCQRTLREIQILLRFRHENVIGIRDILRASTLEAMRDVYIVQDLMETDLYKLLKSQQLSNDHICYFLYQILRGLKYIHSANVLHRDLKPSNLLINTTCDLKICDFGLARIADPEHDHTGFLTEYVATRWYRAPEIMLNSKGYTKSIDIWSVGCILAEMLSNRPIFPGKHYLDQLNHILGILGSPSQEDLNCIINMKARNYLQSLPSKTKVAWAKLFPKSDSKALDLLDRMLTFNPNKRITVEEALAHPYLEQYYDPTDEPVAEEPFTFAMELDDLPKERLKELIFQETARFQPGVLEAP
Mitogen-activated protein kinase 1 (Homo sapiens), sequence (P28482 whole entry): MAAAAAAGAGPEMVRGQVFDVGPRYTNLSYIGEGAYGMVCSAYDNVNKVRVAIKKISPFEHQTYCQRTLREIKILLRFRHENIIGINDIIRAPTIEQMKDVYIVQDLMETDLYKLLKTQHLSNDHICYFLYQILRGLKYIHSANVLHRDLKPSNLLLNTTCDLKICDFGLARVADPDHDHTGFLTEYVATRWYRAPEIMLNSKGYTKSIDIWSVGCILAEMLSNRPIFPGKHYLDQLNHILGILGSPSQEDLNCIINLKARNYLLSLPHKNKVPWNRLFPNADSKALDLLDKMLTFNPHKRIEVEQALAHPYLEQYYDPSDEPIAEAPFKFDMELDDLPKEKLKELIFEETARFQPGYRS
Cyclin-dependent kinase 5 (Homo sapiens), sequence (Q00535 whole entry, looked up): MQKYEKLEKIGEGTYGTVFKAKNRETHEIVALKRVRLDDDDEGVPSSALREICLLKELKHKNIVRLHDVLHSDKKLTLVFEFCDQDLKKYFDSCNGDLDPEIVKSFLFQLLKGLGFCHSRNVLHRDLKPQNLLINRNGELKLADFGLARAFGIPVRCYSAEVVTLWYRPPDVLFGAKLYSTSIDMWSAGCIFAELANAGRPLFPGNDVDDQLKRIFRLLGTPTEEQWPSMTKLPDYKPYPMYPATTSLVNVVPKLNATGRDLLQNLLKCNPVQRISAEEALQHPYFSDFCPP
RAC-alpha serine/threonine-protein kinase (Homo sapiens), sequence (P31749 whole entry): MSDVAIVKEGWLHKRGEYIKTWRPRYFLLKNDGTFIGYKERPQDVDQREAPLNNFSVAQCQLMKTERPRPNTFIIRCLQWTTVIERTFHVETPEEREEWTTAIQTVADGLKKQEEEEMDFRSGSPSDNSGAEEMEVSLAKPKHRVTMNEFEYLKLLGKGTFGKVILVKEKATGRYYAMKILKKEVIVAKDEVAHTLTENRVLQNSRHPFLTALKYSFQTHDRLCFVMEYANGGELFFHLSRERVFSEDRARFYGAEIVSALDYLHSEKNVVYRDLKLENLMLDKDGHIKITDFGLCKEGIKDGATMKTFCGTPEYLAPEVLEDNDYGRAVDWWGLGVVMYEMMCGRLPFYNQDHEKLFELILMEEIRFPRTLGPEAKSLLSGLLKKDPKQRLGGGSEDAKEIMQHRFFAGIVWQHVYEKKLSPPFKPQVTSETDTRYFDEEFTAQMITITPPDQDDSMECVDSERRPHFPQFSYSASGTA

| Compound | IC50 [2] | inhibition [3] | other results |
| --- | --- | --- | --- |
| CNC(=O)c1cc(Oc2ccc(NC(=O)Nc3cc(C(F)(F)F)c(Cl)cc3OCCCC(=O)O)cc2)ccn1 | – | – | IC50 [1]: 0.057 µM |
| CNC(=O)c1cc(Oc2ccc(NC(=O)Nc3ccc(Cl)c(C(F)(F)F)c3)cc2)ccn1 [SORAFENIB] | – | – | IC50 [1]: 0.71 µM |
| CC(C)=CC(=O)N1CC(NC(=O)Nc2ccc(F)cc2F)CC1C(=O)N[C@H](Cc1c[nH]c2ccccc12)C(N)=O (stereo partly specified) | > 50 µM | 5% | – |
| COC(=O)c1cccc(NC(=S)N[C@H]2CO[C@H]3[C@@H]2OC[C@H]3OC(=O)Nc2cccc(C(F)(F)F)c2)c1 | > 50 µM | 21% | – |
| N#Cc1cccc(NC(=O)N[C@H]2CO[C@H]3[C@@H]2OC[C@@H]3Nc2nccc(-c3cccc(F)c3)n2)c1 | 2.08 µM | – | Activity [4]: Active |
| O=C(Nc1cccc(C(F)(F)F)c1)O[C@@H]1CO[C@H]2[C@@H]1OC[C@@H]2NC(=S)Nc1ccc(Cl)cc1 | > 50 µM | 41% | – |
| CN(C)c1ccc(-c2ccnc(N[C@H]3CO[C@H]4[C@@H]3OC[C@@H]4NC(=O)Nc3cccc(C(F)(F)F)c3)n2)cc1 | 5.66 µM | – | – |
| CS(=O)(=O)c1ccc(CN2C[C@@H](F)[C@@H](OCc3nc4cc(C(F)(F)F)ccc4[nH]3)C2)cc1 | > 50 µM | 19% | – |
| Cc1ccc(-n2nc(C(C)(C)C)cc2NC(=O)Nc2ccc(OCCN3CCOCC3)c3ccccc23)cc1 [DORAMAPIMOD] | – | – | IC50 [1]: 1.06 µM |
| O=C(Nc1cccc(C(F)(F)F)c1)N[C@H]1CO[C@H]2[C@@H]1OC[C@H]2OC(=O)Nc1cccc2ccccc12 | > 50 µM | 35% | – |
| CC(C)(C)c1ccnc(N[C@H]2CO[C@H]3[C@@H]2OC[C@@H]3NC(=O)Nc2cccc(C(F)(F)F)c2)n1 | 14 µM | – | – |
| N#Cc1ccc(CN2C[C@@H](F)[C@@H](OCc3nc4cc(C(F)(F)F)ccc4[nH]3)C2)cc1 | > 50 µM | 2% | – |
| O=C(Nc1cccc(C(F)(F)F)c1)N[C@H]1CO[C@H]2[C@@H]1OC[C@@H]2n1nnnc1-c1cccc(CN2CCCC2)c1 | > 50 µM | 7% | – |
| O=C(c1ccccc1)N1C[C@@H](F)[C@@H](OCc2nc3cc(C(F)(F)F)ccc3[nH]2)C1 | > 50 µM | 7% | – |
| Cc1ccc(-n2nc(C(C)(C)C)cc2NC(=O)Nc2ccc(OCCN3CCOCC3)cc2)cc1 | – | – | IC50 [1]: 10.3 µM |
| COc1ccc(-c2ccnc(N[C@H]3CO[C@H]4[C@@H]3OC[C@@H]4NC(=O)Nc3ccccc3)n2)cc1 | 0.56 µM | – | Activity [4]: Active |
| Cn1cccc1C(=O)N1C[C@H](NC(=O)Nc2ccc(F)cc2F)C[C@@H]1C(=O)N[C@H](Cc1c[nH]c2ccccc12)C(N)=O | > 50 µM | 6% | – |
| O=C(Nc1ccccc1)N[C@H]1CO[C@H]2[C@@H]1OC[C@@H]2Nc1nccc(-c2cccs2)n1 | 2.7 µM | – | – |
| O=C(Nc1cccc2ccccc12)O[C@@H]1CO[C@H]2[C@@H]1OC[C@@H]2NC(=S)Nc1ccc(Cl)cc1 | > 50 µM | 39% | – |

| Compound | IC50 [2] | inhibition [3] | other results |
| --- | --- | --- | --- |
| CC(C)(C)c1cc(NC(=O)Nc2ccc(OCCN3CCOCC3)c3ccccc23)n(-c2cccc(N)c2)n1 | – | – | IC50 [1]: 1.1 µM |
| O=C(Nc1cccc(C(F)(F)F)c1)N[C@H]1CO[C@H]2[C@@H]1OC[C@@H]2OC(=O)Nc1ccc(Oc2ccccc2)cc1 | > 50 µM | 42% | – |
| COc1ccc(-c2ccnc(N[C@H]3CO[C@H]4[C@@H]3OC[C@@H]4NC(=O)Nc3cc(OC)cc(OC)c3)n2)cc1 | 0.421 µM | – | Activity [4]: Active |
| CC(=O)Nc1ccc(CN2C[C@@H](F)[C@@H](OCc3nc4cc(C)c(C)cc4[nH]3)C2)cc1 | > 50 µM | 2% | – |
| O=C(O)CCCNC(=O)c1cc(Oc2ccc(NC(=O)Nc3ccc(Cl)c(C(F)(F)F)c3)cc2)ccn1 | – | – | IC50 [1]: 0.154 µM |
| COc1ccc(-c2ccnc(N[C@H]3CO[C@H]4[C@@H]3OC[C@@H]4NC(=O)Nc3ccc(C(C)=O)cc3)n2)cc1 | 0.412 µM | – | Activity [5]: > 50%; Activity [6]: > 50%; Activity [7]: 33.8%; Activity [8]: > 50%; Activity [9]: > 50%; Activity [10]: > 50%; Activity [11]: > 50%; Activity [12]: > 50%; Activity [13]: > 50%; Activity [14]: > 50%; Activity [4]: Active |
| O=C(Nc1cccc(C(F)(F)F)c1)N[C@H]1CO[C@H]2[C@@H]1OC[C@@H]2Nc1nccc(-c2ccco2)n1 | 2.95 µM | – | – |
| Cn1sc(=O)n(Cc2ccccc2)c1=O | – | – | Activity [4]: Active |
| O=C(Nc1cccc2ccccc12)N[C@H]1CO[C@H]2[C@@H]1OC[C@H]2OC(=O)Nc1ccccc1 | > 50 µM | 21% | – |
| CC(C)(C)c1cc(NC(=O)Nc2ccc(Cl)cc2)n(-c2cccc(N)c2)n1 | – | – | IC50 [1]: 7.8 µM |
| CSCC(=O)N1C[C@@H](NC(=O)Nc2cccc(SC)c2)C[C@H]1C(=O)N[C@H](Cc1c[nH]c2ccccc12)C(N)=O | > 50 µM | 5% | – |
| COc1ccc2nc(CO[C@H]3CN(Cc4ccnc5ccccc45)C[C@H]3F)[nH]c2c1 | > 50 µM | 13% | – |
| CCOC(=O)Cc1ccc(-n2nc(C(C)(C)C)cc2NC(=O)Nc2ccc(OCCN3CCOCC3)c3ccccc23)cc1 | – | – | IC50 [1]: 1.8 µM |
| COc1ccc(C(=O)N2C[C@@H](F)[C@@H](OCc3nc4cc(C(F)(F)F)ccc4[nH]3)C2)cc1 | > 50 µM | 33% | – |
| COc1ccccc1-c1ccnc(N[C@H]2CO[C@H]3[C@@H]2OC[C@@H]3NC(=O)Nc2cccc(C(F)(F)F)c2)n1 | 27 µM | – | – |
| COC(=O)c1ccc2c(c1)nc1n2[C@@H](CNC(=O)Nc2ccccc2)COC1 | > 50 µM | 1% | – |
| Cc1nn(-c2ccccc2[N+](=O)[O-])c(C)c1[C@@H]1C=C[C@@H](NC(=O)Nc2cccc(C#N)c2)C1 | > 50 µM | 26% | – |
| COc1ccc(-c2ccnc(N[C@H]3CO[C@H]4[C@@H]3OC[C@@H]4NC(=O)Nc3cccc(C(F)(F)F)c3)n2)cc1 | 9.75 µM | – | – |

Further lines, with some results ahead:

| IC50 [2] | inhibition [3] | Compound | other results |
| --- | --- | --- | --- |
| > 50 µM | 19% | O=C(c1ccncc1)N1C[C@@H](F)[C@@H](OCc2nc3ccc(F)cc3[nH]2)C1 | – |
| > 50 µM | 14% | O=C(c1cccnc1)N1C[C@@H](F)[C@@H](OCc2nc3cc(C(F)(F)F)ccc3[nH]2)C1 | – |
| 6.08 µM | – | COc1ccccc1-c1ccnc(N[C@H]2CO[C@H]3[C@@H]2OC[C@@H]3NC(=O)Nc2cccc(C#N)c2)n1 | Activity [4]: inactive |
| 11.9 µM | – | O=C(Nc1cccc(C(F)(F)F)c1)N[C@H]1CO[C@H]2[C@@H]1OC[C@@H]2Nc1nccc(C2CCCC2)n1 | – |
| 4.04 µM | – | O=C(Nc1cccc(C(F)(F)F)c1)N[C@H]1CO[C@H]2[C@@H]1OC[C@@H]2Nc1nccc(-c2cccs2)n1 | – |
| > 50 µM | 1% | CSc1cccc(NC(=O)NC2C[C@@H]3CCCN2CC3CN(C)c2ccccc2)c1 (stereo partly specified) | – |
| > 50 µM | 14% | Cn1c(CO[C@H]2CN(Cc3c[nH]c4ccccc34)C[C@H]2F)nc2ccccc21 | – |
| 0.087 µM | – | COc1ccc(-c2ccnc(N[C@H]3CO[C@H]4[C@@H]3OC[C@@H]4NC(=O)Nc3cccc(C#N)c3)n2)cc1 | Activity [4]: Active |
| 2.06 µM | – | O=C(Nc1cccc(C(F)(F)F)c1)N[C@H]1CO[C@H]2[C@@H]1OC[C@@H]2Nc1nccc(-c2cccc(F)c2)n1 | Activity [4]: Active |
| > 50 µM | 5% | Cc1cc2nc(CO[C@H]3CN(Cc4cccnc4)C[C@H]3F)[nH]c2cc1C | – |
| 0.117 µM | – | CCNC(=O)N[C@H]1CO[C@H]2[C@@H]1OC[C@@H]2Nc1nccc(-c2ccc(OC)cc2)n1 | Activity [4]: Active |
| 1.08 µM | – | O=C(Nc1cccc(C(F)(F)F)c1)O[C@@H]1CO[C@H]2[C@@H]1OC[C@@H]2Nc1nccc(-c2ccc3c(c2)OCO3)n1 | Activity [4]: inactive |

— ChEMBL document CHEMBL4732164, “Structure-Based Design of Potent Selective Nanomolar Type-II Inhibitors of Glycogen Synthase Kinase-3β” (J Med Chem, 2021)
